The values that follow come from ChEMBL document CHEMBL1153032, “Benzhydrylquinazolinediones: novel cytosolic phospholipase A2alpha inhibitors with improved physicochemical properties” (Bioorg Med Chem, 2009).

≈ marks a conversion by molar mass, not a printed value.

Series [1] in a line: Inhibition of cytosolic phospholipase A2alpha by GLU micelle assay.
Series [2] can be described thus: Aqueous solubility after 18 hrs at pH 7.4. It counts as physicochemical. The gist of the method: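 Compound taken as 8 mg/mL DMSO stock; 13 µL added to 1.0 mL pH 7.4 buffer, mixed, left to settle 18 h at room temperature. Mixture filtered (0.2 µm), filtrate concentration read by UV plate reader. Solubility derived against a single-point standard.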
A short description of series [3]: Lipophilicity, log D at pH 7.4. Particulars: buffer. It counts as physicochemical.
Series [4] can be described thus: Permeability in buffer of pH 7.4 by PAMPA. Type of series: ADME. The note with it: read-out: permeability. The essentials:
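PAMPA: 5 mg/mL DMSO stock diluted 200-fold in pH 7.4 universal buffer (25 µg/mL) and placed in donor wells. Filter membrane coated with phosphatidylcholine in dodecane (20 mg/mL); acceptor holds pH 7.4 buffer. Sandwich left 18 h at rt. Donor, acceptor and reference concentrations read by UV. Effective permeability (Pe) calculated; triplicate runs averaged. Verapamil and theophylline run as QC standards.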
In general terms: PAMPA measures passive passage across an artificial lipid membrane.

Series [5] deals with MC9. Description: Inhibition of LTB4 production in DNP-BSA-stimulated mouse MC9 cells at 5 uM treated 15 mins before DNP-BSA challenge measured after 4 mins. It counts as functional.
Series [6] relates to MC9. Description: Inhibition of PGF2alpha production in arachidonic acid-stimulated mouse MC9 cells at 5 uM treated 15 mins before arachidonic acid challenge measured after 4 mins. Type of series: functional.
Series [7] concerns MC9. In words: Inhibition of PGF2alpha production in DNP-BSA-stimulated mouse MC9 cells at 5 uM treated 15 mins before DNP-BSA challenge measured after 4 mins. It counts as functional.

On to `O=C(O)c1ccc(OCCCCCCCn2c(=O)n(C(c3ccccc3)c3ccccc3)c(=O)c3ccccc32)cc1`, for which the IC50 in series [1] amounted to 71 µM.
Consider `O=C(O)c1ccc(OC/C=C\Cn2c(=O)c3ccccc3n(C(c3ccccc3)c3ccccc3)c2=O)cc1`, for which the concentration in solution in series [2] (solubility at 18 h) was 37 µg/mL (≈ 71.4 µM). In addition, the IC50 in series [1] is 25 µM.
For `O=C(O)C1CC1Cn1c(=O)c2cc(Br)ccc2n(C(c2ccccc2)c2ccccc2)c1=O` (stereo unspecified), half-maximal inhibition in series [1] (IC50) required 120 µM.
Take `O=C(O)Cc1coc(-c2ccc(Cn3c(=O)n(C(c4ccccc4)c4ccccc4)c(=O)c4ccccc43)cc2)n1`: in series [1], the midpoint of inhibition, the IC50, lay at 140 µM.
On the same count and under the same terms, the same measure for `O=C(O)c1ccc(Cn2c(=O)c3ccc(Cl)cc3n(C(c3ccccc3)c3ccccc3)c2=O)cc1`: 80 µM.
`O=C(O)c1ccc(OC/C=C/Cn2c(=O)n(C(c3ccccc3)c3ccccc3)c(=O)c3ccc(Oc4ccccc4)cc32)cc1` yielded a logD in series [3] of 4.8. In series [2], this molecule returned a solubility at 18 h of 15 µg/mL (≈ 24.6 µM). Besides, the IC50 in series [1] is 1.6 µM.
Regarding `O=C(O)CCCOc1ccc(Cn2c(=O)n(C(c3ccccc3)c3ccccc3)c(=O)c3ccccc32)cc1`, the IC50 in series [1] stood at 40 µM.
In series [1], `O=C(O)c1ccc(OCCCn2c(=O)n(C(c3ccccc3)c3ccccc3)c(=O)c3ccccc32)cc1` returned an IC50 of 50 µM.
In turn, `Cc1cccc(C)c1CS(=O)(=O)NCCc1c(CCCc2ccc(C(=O)O)cc2)c2cc(Cl)ccc2n1C(c1ccccc1)c1ccccc1` had an IC50 in series [1] of 0.014 µM.
In series [1], `O=C(O)c1ccc(OC/C=C/Cn2c(=O)n(C(c3ccccc3)c3ccccc3)c(=O)c3cc(Cl)ccc32)cc1` came in with an IC50 of 10 µM.
Take `Cc1ccc2c(=O)n(C(c3ccccc3)c3ccccc3)c(=O)n(C/C=C/COc3ccc(C(=O)O)cc3)c2c1`: the Papp in series [4] was found to be 2 ×10⁻⁶ cm/s. Also, the logD in series [3] came out at 3.2. The amount in solution in series [2] (solubility at 18 h) came to 40 µg/mL (≈ 75.1 µM). Further, the IC50 in series [1] came out at 2.8 µM.
In series [1], `O=C(O)c1ccc(OC/C=C\Cn2c(=O)n(C(c3ccccc3)c3ccccc3)c(=O)c3ccccc32)cc1` showed an IC50 of 44 µM.
On to `O=C(O)COc1ccc(Cn2c(=O)n(C(c3ccccc3)c3ccccc3)c(=O)c3ccccc32)cc1`, for which half-maximal inhibition in series [1] (IC50) was put at 360 µM.
Same read-out and setting: the same measure for `O=C(O)Cc1ccc(Cn2c(=O)n(C(c3ccccc3)c3ccccc3)c(=O)c3ccccc32)cc1`: 260 µM.
For `Nc1ccc2c(=O)n(C(c3ccccc3)c3ccccc3)c(=O)n(C/C=C/COc3ccc(C(=O)O)cc3)c2c1`, the Papp in series [4] came to 0.4 ×10⁻⁶ cm/s. The molecule also gave a logD in series [3] of 1.7. Also, the solubility at 18 h in series [2] is above 100 µg/mL. The IC50 in series [1] is 9 µM.
The molecule `O=C(O)c1ccc(OC/C=C\Cn2c(=O)n(C(c3ccccc3)c3ccccc3)c(=O)c3ccc(Cl)cc32)cc1` came in with an IC50 in series [1] of 30 µM.
Same read-out and setting: the value for `O=C(O)Cc1ccc(Cn2c(=O)c3cc(Br)ccc3n(C(c3ccccc3)c3ccccc3)c2=O)cc1` was 12 µM.
As for `O=C(O)c1ccc(OC/C=C/Cn2c(=O)n(C(c3ccccc3)c3ccccc3)c(=O)c3ccc(N4CCOCC4)cc32)cc1`, in series [4], the Papp came to 1 ×10⁻⁶ cm/s. This molecule returned a logD in series [3] of 2.5. This molecule had a solubility at 18 h in series [2] of 48 µg/mL (≈ 79.5 µM). In series [1], the IC50 is 2.2 µM.
The corresponding values for `COC(=O)C1CCN(c2ccc3c(=O)n(C(c4ccccc4)c4ccccc4)c(=O)n(C/C=C/COc4ccc(C(=O)O)cc4)c3c2)CC1` are 1 ×10⁻⁶ cm/s, 3.3, 30 µg/mL (≈ 45.5 µM) and 1.8 µM.
As to `O=C(O)c1ccc(OC/C=C/Cn2c(=O)n(C(c3ccccc3)c3ccccc3)c(=O)c3ccc(Sc4ccccc4)cc32)cc1`, the logD in series [3] stood at 4.8. Also, in series [1], the IC50 stood at 2.1 µM.
Regarding `O=C(O)c1ccc(OCCn2c(=O)c3ccccc3n(Cc3ccccc3)c2=O)cc1`, the IC50 in series [1] is above 100 µM.
On to `CSc1ccc2c(=O)n(C(c3ccccc3)c3ccccc3)c(=O)n(C/C=C/COc3ccc(C(=O)O)cc3)c2c1`, for which the Papp in series [4] is 4.5 ×10⁻⁶ cm/s. This molecule registered a logD in series [3] of 3.2. The molecule further yielded a solubility at 18 h in series [2] of 26 µg/mL (≈ 46 µM). The molecule further had an IC50 in series [1] of 2 µM.
With `O=C(O)c1ccc(OC/C=C\Cn2c(=O)n(C(c3ccccc3)c3ccccc3)c(=O)c3cc(Br)ccc32)cc1`, in series [1], the IC50 amounted to 30 µM.
In turn, `O=C(O)c1ccc(OC/C=C/Cn2c(=O)c3cc(F)ccc3n(C(c3ccccc3)c3ccccc3)c2=O)cc1` returned a solubility at 18 h in series [2] of 42 µg/mL (≈ 78.3 µM). For the same molecule, in series [1], half-maximal inhibition (IC50) required 5.6 µM.
Turning to `O=C(O)c1ccc(OCCCCn2c(=O)n(C(c3ccccc3)c3ccccc3)c(=O)c3ccc(Cl)cc32)cc1`, the half-inhibitory concentration (IC50) in series [1] stood at 2.5 µM.
For `CS(=O)(=O)c1ccc2c(=O)n(C(c3ccccc3)c3ccccc3)c(=O)n(C/C=C/COc3ccc(C(=O)O)cc3)c2c1`, the Papp in series [4] was found to be 0.3 ×10⁻⁶ cm/s. The logD in series [3] amounted to 1.4. Also, in series [2], the solubility at 18 h is above 100 µg/mL. The same molecule had an IC50 in series [1] of 15 µM.
With `O=C(O)c1ccc(OC/C=C/Cn2c(=O)n(C(c3ccccc3)c3ccccc3)c(=O)c3cc(Br)ccc32)cc1`, the IC50 in series [1] was determined as 9 µM.
Still for that read-out and setting: the value for `O=C(O)c1ccc(OCCn2c(=O)n(C(c3ccccc3)c3ccccc3)c(=O)c3ccc(Cl)cc32)cc1` was 10 µM; that for `O=C(O)c1cccc(OC/C=C/Cn2c(=O)n(C(c3ccccc3)c3ccccc3)c(=O)c3ccc(Cl)cc32)c1` was 100 µM.
As to `O=C(O)c1ccc(CCCc2c(CCNS(=O)(=O)Cc3ccc(Cl)c(Cl)c3)n(C(c3ccccc3)c3ccccc3)c3ccc(Cl)cc23)cc1` [EFIPLADIB], the IC50 in series [1] is 0.04 µM.
Still for that read-out and setting: the same measure for `O=C(O)c1ccc(OC/C=C\Cn2c(=O)n(C(c3ccccc3)c3ccccc3)c(=O)c3cc(F)ccc32)cc1`: 40 µM.
For `O=C(O)c1ccc(OC/C=C\Cn2c(=O)c3ccc(Cl)cc3n(C(c3ccccc3)c3ccccc3)c2=O)cc1`, the solubility at 18 h in series [2] worked out at 51 µg/mL (≈ 92.2 µM). The molecule further had an IC50 in series [1] of 60 µM.
The molecule `O=C(O)c1ccc(OC/C=C/Cn2c(=O)c3ccc(Cl)cc3n(C(c3ccccc3)c3ccccc3)c2=O)cc1` displayed a solubility at 18 h in series [2] of 28 µg/mL (≈ 50.6 µM). The same molecule came in with a half-maximal inhibitory concentration (IC50) in series [1] of 4.5 µM.
Turning to `O=C(O)c1ccc(OC/C=C\Cn2c(=O)n(C(c3ccccc3)c3ccccc3)c(=O)c3cc(Cl)ccc32)cc1`, the IC50 in series [1] was determined as 40 µM.
Take `Cc1c(CCOc2ccc(C(=O)O)cc2)c2cc(Cl)ccc2n1C(c1ccccc1)c1ccccc1`: the logD in series [3] worked out at 6.1. The results for the inhibition at 5 µM in the series on MC9 [5], in the series with MC9 [6] and in the series with MC9 [7] were 96%, -8% and 81%, respectively. The molecule further came in with an IC50 in series [1] of 3 µM.
Consider `O=C(O)c1ccc(OC/C=C/Cn2c(=O)n(C(c3ccccc3)c3ccccc3)c(=O)c3cc(F)ccc32)cc1`, for which it took 6 µM to reach half-maximal inhibition in series [1] (IC50).
As to `O=C(O)c1ccc(OCCn2c(=O)c3ccc(Cl)cc3n(C(c3ccccc3)c3ccccc3)c2=O)cc1`, the logD in series [3] was found to be 3.3. For the same molecule, the values for the inhibition at 5 µM with MC9 [5], in the series with MC9 [6] and in the series with MC9 [7] were 93%, 0% and 61%, respectively. Besides, half-maximal inhibition in series [1] (IC50) required 4 µM.
`O=C(O)c1ccc(OCCCCCCn2c(=O)n(C(c3ccccc3)c3ccccc3)c(=O)c3ccccc32)cc1` returned an IC50 in series [1] of 47 µM.
In series [1], `O=C(O)c1ccc(OCCCCCn2c(=O)n(C(c3ccccc3)c3ccccc3)c(=O)c3ccccc32)cc1` yielded an IC50 of 30 µM.
Turning to `O=C(O)c1ccc(OCCn2c(=O)c3ccccc3n(C(c3ccccc3)c3ccccc3)c2=O)cc1`, it took 10 µM to reach half-maximal inhibition in series [1] (IC50).
`O=C(O)c1ccc(Cn2c(=O)c3cc(Cl)ccc3n(C(c3ccccc3)c3ccccc3)c2=O)cc1` showed an IC50 in series [1] of 90 µM.
As to `O=C(O)c1ccc(OC/C=C/Cn2c(=O)n(C(c3ccccc3)c3ccccc3)c(=O)c3ccc(N4CCSCC4)cc32)cc1`, the logD in series [3] was determined as 3.6. Besides, it took 2.4 µM to reach half-maximal inhibition in series [1] (IC50).

In general, IC50 refers to the concentration needed to halve the response being measured. Usually solubility stands for the concentration that dissolves in the medium under given conditions. Higher therefore signals a readily soluble substance. The logD is the decadic logarithm of the distribution of all forms, ionised or not, between an organic phase and buffer at a given pH. One may read the inhibition as the drop in the measured response relative to a control, in per cent.
